Source: ChEMBL document CHEMBL1143012, “Synthesis and pharmacological in vitro and in vivo evaluations of novel triazole derivatives as ligands of the ghrelin receptor. 1” (J Med Chem, 2007)

Experiments:
[1] = biological target: T1, Growth hormone secretagogue receptor type 1 (Homo sapiens, UniProt Q92847); assay: Displacement of [125I-His9]ghrelin from human GHS1a receptor expressed in LLC PK1 cells; format: cell-based
Outline: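 Membranes from LLC PK-1 cells transiently electroporated with hGHS-R1a (harvested about 48 h), 10 µg protein, incubated 60 min at 25 °C with 60 pM 125I-His9-ghrelin in Tris pH 7.3/MgCl2/EDTA/bacitracin buffer. Filtered, washed, gamma counted; nonspecific binding with 10 µM ghrelin. Triplicates, at least three experiments.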

[2] = biological target: T1, Growth hormone secretagogue receptor type 1; assay: Activity at human GHS1a receptor expressed in CHO cells assessed as intracellular calcium mobilization relative to 0.1 uM ghrelin; format: functional, cell-based
[3] = biological target: T1, Growth hormone secretagogue receptor type 1; assay: Agonist activity at human GHS1a receptor expressed in CHO cells assessed as induction of intracellular calcium mobilization; format: functional, cell-based
Outline: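 CHO cells transiently expressing hGHS-R1a via electroporation, Fluo-4AM loaded (1 µM, 1 h, 37 °C), calcium fluorescence read 60 s at ex 485/em 525 nm. EC50 from agonist dose-response curves, response as percentage of maximal signal from 10 µM ghrelin; triplicates, means of at least three experiments.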

Rattus norvegicus [4] = assay: Stimulation of cumulative food intake per 100 g body weight in Sprague-Dawley rat at 160 ug/kg, sc at 6 hrs; format: functional
Outline: (§1)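 Male Sprague-Dawley rats (125-150 g), singly housed and trained, given compound sc alone (cumulative food intake as g/100 g body weight, weighed hourly to 6 h); percentage variation calculated as (compound minus hexarelin 80 µg/kg intake)/hexarelin intake at 6 h. Mean ± SEM, ANOVA with Dunnett's test.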

Rattus norvegicus [5] = assay: Stimulation of cumulative food intake in Sprague-Dawley rat at 160 ug/kg, sc at 6 hrs relative to 80 ug/kg hexarelin; format: functional; outline: as §1

T1 sequence (Q92847 whole entry): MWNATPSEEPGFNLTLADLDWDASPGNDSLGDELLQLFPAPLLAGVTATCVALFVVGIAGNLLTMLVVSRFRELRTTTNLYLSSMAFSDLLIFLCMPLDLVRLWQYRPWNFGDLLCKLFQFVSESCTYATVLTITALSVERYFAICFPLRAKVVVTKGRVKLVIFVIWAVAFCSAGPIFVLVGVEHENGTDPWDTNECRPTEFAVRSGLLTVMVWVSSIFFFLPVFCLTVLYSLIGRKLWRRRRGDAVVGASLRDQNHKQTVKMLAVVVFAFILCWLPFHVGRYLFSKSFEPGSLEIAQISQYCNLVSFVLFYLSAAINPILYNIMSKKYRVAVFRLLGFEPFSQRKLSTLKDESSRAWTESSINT

With `COc1ccc(CCn2c(CCc3ccccc3)nnc2[C@@H](Cc2c[nH]c3ccccc23)NC(=O)C(C)(C)N)cc1` the IC50 [1] was 550 nM, the Activity [2] was 82% and the Activity ([3]; filed as partial agonist) was “Partial agonist”.
In the case of `CC(C)(N)C(=O)N[C@H](Cc1c[nH]c2ccccc12)c1nnc(Cc2ccccc2)n1Cc1ccc(Cl)c(Cl)c1`, the IC50 [1] is reported as 520 nM, the Activity [2] is reported as 64% and the Activity ([3]; filed as partial agonist) is reported as “Partial agonist”.
`CC(C)(N)C(=O)N[C@H](Cc1c[nH]c2ccccc12)c1nnc(CCCc2c[nH]c3ccccc23)n1Cc1ccc(Br)cc1` was tested, and the Activity [2] was 25% and the Activity ([3]; filed as partial agonist) was “Partial agonist”.
With `COc1cccc(Cn2c(CCCc3c[nH]c4ccccc34)nnc2[C@@H](Cc2c[nH]c3ccccc23)NC(=O)C(C)(C)N)c1` the IC50 [1] was 22 nM, the Activity [2] was 66% and the EC50 [3] was 18 nM.
In the case of `COc1cccc(Cn2c(CCc3ccccc3)nnc2[C@@H](Cc2c[nH]c3ccccc23)NC(=O)C(C)(C)N)c1`, the Activity [2] is reported as 82%, the EC50 [3] is reported as 45 nM and the Activity (Rattus norvegicus [4]) is reported as 0.01 g. It also gave an Activity (Rattus norvegicus [5]) of -37%.
`COc1cccc(Cn2c(CCc3c[nH]c4ccccc34)nnc2[C@@H](Cc2c[nH]c3ccccc23)NC(=O)C(C)(C)N)c1` showed an Activity [2] of 63% and an EC50 [3] of 4 nM.
With `CC(C)(N)C(=O)N[C@H](Cc1c[nH]c2ccccc12)c1nnc(CCc2c[nH]c3ccccc23)n1Cc1ccc(F)cc1` the Activity [2] was 59% and the EC50 [3] was 210 nM.
`Cc1ccc(Cn2c(CCc3c[nH]c4ccccc34)nnc2[C@@H](Cc2c[nH]c3ccccc23)NC(=O)C(C)(C)N)cc1` was tested, and the Activity [2] was 69%, the EC50 [3] was 630 nM and the Activity (Rattus norvegicus [4]) was 0.3 g. For the same compound, the Activity (Rattus norvegicus [5]) was -49%.
With `COc1ccc(Cn2c(CCc3c[nH]c4ccccc34)nnc2[C@@H](Cc2c[nH]c3ccccc23)NC(=O)C(C)(C)N)cc1` the Activity [2] was 0%, the Activity (Rattus norvegicus [4]) was 0.06 g and the Activity (Rattus norvegicus [5]) was -31%.
`CCCCCCn1c(CCCc2c[nH]c3ccccc23)nnc1[C@@H](Cc1c[nH]c2ccccc12)NC(=O)C(C)(C)N` was tested, and the Activity [2] was 32% and the Activity ([3]; filed as partial agonist) was “Partial agonist”.
`CC(C)(N)C(=O)N[C@H](Cc1c[nH]c2ccccc12)c1nnc(CCc2c[nH]c3ccccc23)n1CCc1ccccc1` was tested, and the IC50 [1] was 80 nM, the Activity [2] was 25% and the Activity ([3]; filed as partial agonist) was “Partial agonist”.
`CC(C)(N)C(=O)N[C@H](Cc1c[nH]c2ccccc12)c1nnc(CCc2ccccc2)n1Cc1ccco1` was tested, and the IC50 [1] was 420 nM, the Activity [2] was 97% and the EC50 [3] was 23 nM.
`Cn1c(CCc2c[nH]c3ccccc23)nnc1[C@@H](Cc1c[nH]c2ccccc12)NC(=O)C(C)(C)N` showed an IC50 [1] of 580 nM.
`COc1ccc(Cn2c(Cc3c[nH]c4ccccc34)nnc2[C@@H](Cc2c[nH]c3ccccc23)NC(=O)C(C)(C)N)c(OC)c1` showed an IC50 [1] of 1000 nM.
With `CC(C)(N)C(=O)N[C@H](Cc1c[nH]c2ccccc12)c1nnc(CCc2c[nH]c3ccccc23)n1Cc1cccc2ccccc12` the Activity [2] was 54% and the Activity ([3]; filed as partial agonist) was “Partial agonist”.
For `CC(C)(N)C(=O)N[C@H](Cc1c[nH]c2ccccc12)c1nnc(Cc2c[nH]c3ccccc23)[nH]1`, the IC50 [1] was 2200 nM.
With `CC(C)(N)C(=O)N[C@H](Cc1c[nH]c2ccccc12)c1nnc(CCc2c[nH]c3ccccc23)n1Cc1ccc(Br)cc1` the IC50 [1] was 100 nM, the Activity [2] was 27% and the Activity ([3]; filed as partial agonist) was “Partial agonist”.
In the case of `CC(C)(N)C(=O)N[C@H](Cc1c[nH]c2ccccc12)c1nnc(Cc2ccccc2)n1CCc1ccccc1`, the IC50 [1] is reported as greater than 1000 nM, the Activity [2] is reported as 85% and the Activity ([3]; filed as partial agonist) is reported as “Partial agonist”.
With `CC(C)(N)C(=O)N[C@H](Cc1c[nH]c2ccccc12)c1nnc(CCc2ccccc2)n1Cc1ccc([N+](=O)[O-])cc1` the IC50 [1] was greater than 1000 nM and the Activity [2] was 10%.
Compound `CC(C)(N)C(=O)N[C@H](Cc1c[nH]c2ccccc12)c1nnc(CCc2c[nH]c3ccccc23)n1-c1ccccc1` has an Activity [2] of 91% and an EC50 [3] of 41 nM.
`CC(C)(N)C(=O)N[C@H](Cc1c[nH]c2ccccc12)c1nnc(CCc2ccccc2)n1Cc1ccc(Cl)c(Cl)c1` was tested, and the IC50 [1] was 640 nM, the Activity [2] was 53% and the Activity ([3]; filed as partial agonist) was “Partial agonist”.
For `CC(C)(N)C(=O)N[C@H](Cc1c[nH]c2ccccc12)c1nnc(CCc2ccccc2)n1Cc1cccc2ccccc12`, the IC50 [1] was 130 nM, the Activity [2] was 40% and the Activity ([3]; filed as partial agonist) was “Partial agonist”.
`CC(C)(N)C(=O)N[C@H](Cc1c[nH]c2ccccc12)c1nnc(Cc2ccccc2)n1CC(c1ccccc1)c1ccccc1` was tested, and the IC50 [1] was greater than 1000 nM, the Activity [2] was 60% and the Activity ([3]; filed as partial agonist) was “Partial agonist”.
`CCCCCCn1c(CCc2c[nH]c3ccccc23)nnc1[C@@H](Cc1c[nH]c2ccccc12)NC(=O)C(C)(C)N` was tested, and the IC50 [1] was 195 nM, the Activity [2] was 62% and the Activity ([3]; filed as partial agonist) was “Partial agonist”.
`Cn1c(Cc2c[nH]c3ccccc23)nnc1[C@@H](Cc1c[nH]c2ccccc12)NC(=O)C(C)(C)N` gave an IC50 [1] of 1700 nM.
With `COc1ccc(Cn2c(CCCc3c[nH]c4ccccc34)nnc2[C@@H](Cc2c[nH]c3ccccc23)NC(=O)C(C)(C)N)c(OC)c1` the IC50 [1] was 750 nM, the Activity [2] was 27% and the Activity ([3]; filed as partial agonist) was “Partial agonist”.
In the case of `CC(C)(N)C(=O)N[C@H](Cc1c[nH]c2ccccc12)c1nnc(CCc2ccccc2)n1Cc1ccccn1`, the IC50 [1] is reported as greater than 1000 nM, the Activity [2] is reported as 59% and the Activity ([3]; filed as partial agonist) is reported as “Partial agonist”.
With `CC(C)(N)C(=O)N[C@H](Cc1c[nH]c2ccccc12)c1nnc(CCc2ccccc2)n1Cc1ccc(F)cc1` the IC50 [1] was 400 nM, the Activity [2] was 20% and the Activity ([3]; filed as partial agonist) was “Partial agonist”.
For `CC(C)(N)C(=O)N[C@H](Cc1c[nH]c2ccccc12)c1nnc(Cc2ccccc2)n1Cc1ccc(F)cc1`, the Activity [2] was 60% and the Activity ([3]; filed as partial agonist) was “Partial agonist”.
With `CC(C)(N)C(=O)N[C@H](Cc1c[nH]c2ccccc12)c1nnc(Cc2ccccc2)n1CCc1c[nH]c2ccccc12` the IC50 [1] was 700 nM, the Activity [2] was 95% and the Activity ([3]; filed as agonist) was “Agonist”.
With `CC(C)(N)C(=O)N[C@H](Cc1c[nH]c2ccccc12)c1nnc(Cc2ccccc2)n1Cc1ccccc1` the IC50 [1] was 500 nM, the Activity [2] was 44% and the Activity ([3]; filed as partial agonist) was “Partial agonist”.
`CC(C)(N)C(=O)N[C@H](Cc1c[nH]c2ccccc12)c1nnc(CCc2c[nH]c3ccccc23)n1Cc1ccccc1` was tested, and the IC50 [1] was 15 nM, the EC50 [3] was 64 nM and the Activity (Rattus norvegicus [4]) was 0.02 g. For the same compound, the Activity (Rattus norvegicus [5]) was -4%.
For `CC(C)(N)C(=O)N[C@H](Cc1c[nH]c2ccccc12)c1nnc(Cc2ccccc2)n1Cc1ccc(Br)cc1`, the IC50 [1] was 440 nM, the Activity [2] was 16% and the Activity ([3]; filed as partial agonist) was “Partial agonist”.
In the case of `COc1cc(Cn2c(CCc3c[nH]c4ccccc34)nnc2[C@@H](Cc2c[nH]c3ccccc23)NC(=O)C(C)(C)N)cc(OC)c1`, the IC50 [1] is reported as 150 nM, the Activity [2] is reported as 22% and the Activity ([3]; filed as partial agonist) is reported as “Partial agonist”.
`COc1ccccc1Cn1c(CCc2ccccc2)nnc1[C@@H](Cc1c[nH]c2ccccc12)NC(=O)C(C)(C)N` gave an Activity [2] of 80%, an EC50 [3] of 98 nM and an Activity (Rattus norvegicus [4]) of 0.29 g. For the same compound, the Activity (Rattus norvegicus [5]) was -57%.
With `CC(C)(N)C(=O)N[C@H](Cc1c[nH]c2ccccc12)c1nnc(Cc2c[nH]c3ccccc23)n1CCc1ccccc1` the IC50 [1] was 300 nM, the Activity [2] was 88% and the Activity ([3]; filed as partial agonist) was “Partial agonist”.
With `CC(C)(N)C(=O)N[C@H](Cc1c[nH]c2ccccc12)c1nnc(CCc2c[nH]c3ccccc23)n1CC(c1ccccc1)c1ccccc1` the IC50 [1] was 640 nM, the Activity [2] was 62% and the Activity ([3]; filed as partial agonist) was “Partial agonist”.
For `COc1cccc(Cn2c(Cc3ccccc3)nnc2[C@@H](Cc2c[nH]c3ccccc23)NC(=O)C(C)(C)N)c1`, the Activity [2] was 50% and the Activity ([3]; filed as partial agonist) was “Partial agonist”.
With `COc1cc(Cn2c(Cc3ccccc3)nnc2[C@@H](Cc2c[nH]c3ccccc23)NC(=O)C(C)(C)N)cc(OC)c1` the IC50 [1] was 110 nM, the Activity [2] was 29% and the Activity ([3]; filed as partial agonist) was “Partial agonist”.
`CC(C)(N)C(=O)N[C@H](Cc1c[nH]c2ccccc12)c1nnc(CCc2ccccc2)n1CCc1ccccc1` was tested, and the IC50 [1] was 310 nM, the Activity [2] was 63% and the Activity ([3]; filed as partial agonist) was “Partial agonist”.
For `Cc1ccc(Cn2c(Cc3ccccc3)nnc2[C@@H](Cc2c[nH]c3ccccc23)NC(=O)C(C)(C)N)cc1`, the IC50 [1] was 840 nM, the Activity [2] was 28% and the Activity ([3]; filed as partial agonist) was “Partial agonist”.
With `CC(C)(N)C(=O)N[C@H](Cc1c[nH]c2ccccc12)c1nnc(Cc2ccccc2)n1Cc1ccccn1` the IC50 [1] was greater than 1000 nM, the Activity [2] was 78% and the Activity ([3]; filed as partial agonist) was “Partial agonist”.
In the case of `Cc1ccc(Cn2c(CCc3ccccc3)nnc2[C@@H](Cc2c[nH]c3ccccc23)NC(=O)C(C)(C)N)cc1`, the IC50 [1] is reported as 140 nM, the Activity [2] is reported as 19% and the Activity ([3]; filed as partial agonist) is reported as “Partial agonist”.
`CC(C)(N)C(=O)N[C@H](Cc1c[nH]c2ccccc12)c1nnc(CCc2ccccc2)n1Cc1cccs1` was tested, and the IC50 [1] was 570 nM, the Activity [2] was 91% and the Activity ([3]; filed as agonist) was “Agonist”.
`CCc1ccc(Cn2c(CCc3ccccc3)nnc2[C@@H](Cc2c[nH]c3ccccc23)NC(=O)C(C)(C)N)cc1` gave an Activity [2] of 26% and an EC50 [3] of 11 nM.
Compound `CC(C)(N)C(=O)N[C@H](Cc1c[nH]c2ccccc12)c1nncn1CCc1c[nH]c2ccccc12` has an IC50 [1] of 850 nM.
With `CCCCCCn1c(Cc2ccccc2)nnc1[C@@H](Cc1c[nH]c2ccccc12)NC(=O)C(C)(C)N` the IC50 [1] was 470 nM, the Activity [2] was 67% and the Activity ([3]; filed as partial agonist) was “Partial agonist”.
For `CC(C)(N)C(=O)N[C@H](Cc1c[nH]c2ccccc12)c1nnc(Cc2ccccc2)n1Cc1cccc2ccccc12`, the Activity [2] was 78% and the Activity ([3]; filed as partial agonist) was “Partial agonist”.
With `CC(C)(N)C(=O)N[C@H](Cc1c[nH]c2ccccc12)c1nnc(CCCc2c[nH]c3ccccc23)n1Cc1cccc2ccccc12` the IC50 [1] was 140 nM, the Activity [2] was 62% and the Activity ([3]; filed as partial agonist) was “Partial agonist”.
